Assay outcomes as filed in PubChem.
Only some compounds are listed: those with a hit (about 2.1% of all), similar ones and a draw of the others.
EP2 modulator – modulators of human EP2 prostaglandin E2 receptor | P43116 | EP2-expressing cells, cAMP HTRF FRET, PGE2 co-stimulation | induction, % at 25 µM | 0.83% of 260,000 active | AID 940;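 active means compounds whose cAMP rise, as percent of the full-agonist control response, exceeds 60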;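 further: rat C6 glioma line stably carrying human EP2 under a CMV promoter; the protocol text gives 20 µM as final concentration; 100% = response of wells given 1 µM PGE2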
PGE2 EP2 inh – EP2 receptor (human) inhibition; 0.52% of 260,000 active; inhibition, % at 25 µM; C6 glioma cells expressing human EP2, cAMP TR-FRET; cells stimulated with saturating PGE2; AID 1422; P43116;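 active means percent inhibition above 40 after rounding to a whole number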;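 further: rat C6 glioma host cells with rolipram phosphodiesterase inhibitor present; the protocol text gives 20 µM as final concentration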
KLK5 inh – blocks human kallikrein 5 protease activity | recombinant hK5, fluorogenic AMC substrate cleavage | inhibition, % at 5 µM | 0.59% of 210,000 active | AID 873;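 active means inhibition of 40% or more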;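 further: 0% = enzyme controls without compound and 100% = no-enzyme blanks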
Target sequence (Q9Y337 67-293 limits assumed): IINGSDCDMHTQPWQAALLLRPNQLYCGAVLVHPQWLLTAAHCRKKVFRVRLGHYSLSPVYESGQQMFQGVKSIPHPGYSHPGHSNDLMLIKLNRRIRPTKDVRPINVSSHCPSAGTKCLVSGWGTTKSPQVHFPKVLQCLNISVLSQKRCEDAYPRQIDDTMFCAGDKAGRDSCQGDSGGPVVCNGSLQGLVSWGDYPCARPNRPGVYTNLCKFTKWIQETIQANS
Thrombin inh – inhibitors of human thrombin; 0.26% of 220,000 active; inhibition, % at 5 µM; P00734; alpha-thrombin, Boc-VPR-AMC fluorogenic substrate cleavage;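 active means inhibition at or above 40%; inactive means inhibition below 40%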;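 further: 0% = enzyme with no compound and 100% = wells without enzyme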
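Material: human alpha-thrombin protein. Incubation: reaction at ambient temperature. Technique: fluorescence of released AMC, ex 355 nm, em 460 nm. Control set: no-compound enzyme wells and no-enzyme blanks. Also added: Boc-VPR-AMC substrate, 15 µM final. Buffer or medium: pH 7.5 Tris (50 mM) with NaCl 150 mM, Tween 20 0.05%.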
FXIa inh 1536 – factor XIa (human) inhibition | P03951 | purified FXIa, Boc-Glu-Ala-Arg-AMC fluorogenic substrate | inhibition, % at 5 µM | 0.14% of 220,000 active | AID 798;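 active means inhibition of at least 40%; inactive means inhibition below 40%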;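 further: fluorescence of freed AMC excited at 355 nm; 0% = enzyme without compound and 100% = no enzyme blank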
FXIIa inh – factor XIIa (human) inhibition. P00748. purified FXIIa, Boc-QGR-AMC fluorogenic substrate, 2 h. inhibition, % at 5 µM. 0.3% of 220,000 active. AID 800; in the data active means inhibition above about 40%;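 further: 0% = enzyme with no compound and 100% = blank without enzyme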
* hit, by the source's call; nt = no result given; ! = a repeat was not active.

SMILES	EP2 modulator	PGE2 EP2 inh	KLK5 inh	Thrombin inh	FXIa inh 1536	FXIIa inh
O=C(NCc1ccco1)c1ccc2c(c1)N(Cc1ccccc1)CCS2	16	5	-1	-8	4	-5
Cc1nn(C)c(C)c1/C=C(/C(=O)C(C)C)n1cncn1	-5	7	40*	7	42*	25
CSc1nc2ccccc2n1Cc1cccc(F)c1	35	9	-21	0	-9	-5
CCCn1cnc2sc(C(N)=O)c(C)c2c1=O	2	8	-7	-2	3	9
CC(C)c1nc2sc3c(c2c2nnc(SCC(=O)N4CCCC4)n12)CCCC3	11	8	nt	nt	nt	nt
O=C(CSc1nc(Cc2ccccc2)nc2ccccc12)N1CCCCCC1	31	16	nt	nt	nt	nt
O=C(O)COCC(=O)Nc1cc(C(F)(F)F)cc(C(F)(F)F)c1	-9	2	4	4	0	14
CCC(=O)Oc1ccc2c(C)c(Cl)c(=O)oc2c1	14	18	17	47*	6	32
CCCC(=O)NC(=S)Nc1ccc(Cl)cn1	24	19	112*	16	1	17
Cc1nc2c(cnn2-c2ccc(Cl)cc2)c(=O)n1-c1ccc(N2CCC(C)CC2)cc1	15	nt	54*	17	14	17
Cc1cc(C)c(C#N)c(SCC(=O)C23CC4CC(CC(C4)C2)C3)n1	36	6	nt	nt	nt	nt
Cc1ccc(NC(=S)NC(=O)c2ccccc2)cc1NC(=S)NC(=O)c1ccccc1	-36	38	-14	-13	-3	-1
C=CCNC(=O)CN1C(=O)c2cccc3cccc1c23	-21	15	nt	nt	nt	nt
c1ccc(CSc2ccc(-c3ccccn3)nn2)nc1	4	5	-3	-7	-1	11
Nc1ccc(N2Cc3ccccc3C2)cc1	-86	17	nt	nt	nt	nt
Nc1nc(-c2cccnc2)nn1C(=O)CCc1ccccc1	nt	10	nt	nt	nt	nt
Cn1c(NCCc2ccccc2)cc(=O)n(C)c1=O	1	14	3	-2	-2	77*
COc1ccc(NC(=O)Cn2nc(-c3ccco3)cc(N)c2=O)cc1Cl	-40	11	nt	nt	nt	nt
CCc1cccc(N(C(=O)c2csnn2)C(C(=O)NC(C)(C)C)c2cccnc2)c1 (stereo unspecified)	-14	10	nt	nt	nt	nt
COc1ccc(S(=O)(=O)N2CCCC2C(=O)Nn2cnnc2)cc1 (stereo unspecified)	-2	0	-5	-4	22	43*
COCCn1c(SCC#N)nnc1-c1ccc(OC)cc1	24	123*	-6	0	1	9
O=C(O)C1C(c2ccccc2)C(C(=O)OCc2ccco2)C1c1ccccc1 (stereo unspecified)	15	8	-2	0	9	14
CN(C)Cc1nc2ccccc2c(=O)n1Cc1nc(-c2cccc([N+](=O)[O-])c2)cs1	43	3	-4	-5	-4	8
COc1ccccc1-c1cc(C(=O)NCc2ccco2)no1	-42	10	48*	5	11	24
CC(C)NCC(O)c1cc(O)cc(O)c1 (stereo unspecified)	81*!	21	-5	-1	-6	1
CCNC(=S)N(Cc1ccco1)Cc1cc2ccc(C)c(C)c2[nH]c1=O	-18	20	nt	nt	nt	nt
CC(=O)C1=C(S(=O)(=O)c2ccc(C)cc2)CS(=O)(=O)C1	-62	97*	-22	1	-10	-2
COc1ccc(Cn2nnnc2CN(Cc2cccnc2)Cc2cc3cccc(C)c3[nH]c2=O)cc1	8	23	nt	nt	nt	nt
Cc1c(Cl)c(S(N)(=O)=O)cc(S(N)(=O)=O)c1NC(=O)c1ccc(Cl)cc1	36	45*	nt	nt	nt	nt
COc1ccc(C2SCC(=O)N2c2c(C)n(C)n(-c3ccccc3)c2=O)cc1 (stereo unspecified)	7	6	-14	7	5	17
